Tests used:
Assay type in all cases: functional
HL-60(TB) = experiment: Growth inhibition of human HL-60(TB) cells at 10 uM relative to control; conditions: read-out: INH
In short: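 Single-dose cell line screen run by the NCI (NIH) in its human cancer cell line panel, which includes the leukemia line HL-60(TB). Percent growth inhibition was calculated by comparison with untreated samples.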

HT-29 = experiment: Growth inhibition of human HT-29 cells at 10 uM relative to control; conditions: values are per cent of control
In short: (§1)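 Single-dose preliminary screen in the NCI human cancer cell line panel, run by the NIH. Percent inhibition of cell line growth was calculated by comparison with untreated samples.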

DU-145 = experiment: Growth inhibition of human DU145 cells at 10 uM relative to control; conditions: values are per cent of control; in short: as §1
SN12C = experiment: Growth inhibition of human SN12C cells at 10 uM relative to control; conditions: values are per cent of control; in short: as §1
CCRF-CEM = experiment: Growth inhibition of human CCRF-CEM cells at 10 uM relative to control; conditions: values are per cent of control; in short: as §1
NCI/ADR-RES = experiment: Growth inhibition of human NCI/ADR-RES cells at 10 uM relative to control; conditions: values are per cent of control; in short: as §1
SNB-19 = experiment: Growth inhibition of human SNB19 cells at 10 uM relative to control; conditions: values are per cent of control; in short: as §1
HCT-15 = experiment: Growth inhibition of human HCT15 cells at 10 uM relative to control; conditions: values are per cent of control; in short: as §1
SNB-75 = experiment: Growth inhibition of human SNB75 cells at 10 uM relative to control; conditions: values are per cent of control
In short: (§2)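 Single-dose NCI human tumour cell line screen, run by the NIH. Percent inhibition of cell line growth was calculated by comparison with untreated samples.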

NCI-H226 = experiment: Growth inhibition of human NCI-H226 cells at 10 uM relative to control; conditions: values are per cent of control; in short: as §1
HCC 2998 = experiment: Growth inhibition of human HCC2998 cells at 10 uM relative to control; conditions: values are per cent of control; in short: as §1
A549 = experiment: Growth inhibition of human A549 cells at 10 uM relative to control; conditions: values are per cent of control; in short: as §1
U-251 = experiment: Growth inhibition of human U251 cells at 10 uM relative to control; conditions: values are per cent of control; in short: as §2
cells [1] = conditions: Homo sapiens, Cancer cell lines
NCI-H460 = experiment: Growth inhibition of human NCI-H460 cells at 10 uM relative to control; conditions: values are per cent of control; in short: as §1
BT-549 = experiment: Growth inhibition of human BT549 cells at 10 uM relative to control; conditions: values are per cent of control; in short: as §1
OVCAR-4 = experiment: Growth inhibition of human OVCAR4 cells at 10 uM relative to control; conditions: values are per cent of control; in short: as §1
LOX IMVI = experiment: Growth inhibition of human LOXIMVI cells at 10 uM relative to control; conditions: values are per cent of control; in short: as §1
MDA-MB-435 = experiment: Growth inhibition of human MDA-MB-435 cells at 10 uM relative to control; conditions: values are per cent of control; in short: as §1
M14 = experiment: Growth inhibition of human M14 cells at 10 uM relative to control; conditions: values are per cent of control; in short: as §1
T47D = experiment: Growth inhibition of human T47D cells at 10 uM relative to control; conditions: values are per cent of control; in short: as §2
SK-MEL-2 = experiment: Growth inhibition of human SK-MEL-2 cells at 10 uM relative to control; conditions: values are per cent of control; in short: as §1
SF-268 = experiment: Growth inhibition of human SF268 cells at 10 uM relative to control; conditions: values are per cent of control; in short: as §1
SF-539 = experiment: Growth inhibition of human SF539 cells at 10 uM relative to control; conditions: values are per cent of control; in short: as §1
NCI-H522 = experiment: Growth inhibition of human NCI-H522 cells at 10 uM relative to control; conditions: values are per cent of control; in short: as §1
KM12 = experiment: Growth inhibition of human KM12 cells at 10 uM relative to control; conditions: values are per cent of control; in short: as §1
UO-31 = experiment: Growth inhibition of human UO31 cells at 10 uM relative to control; conditions: values are per cent of control; in short: as §2
MDA-MB-231 = experiment: Growth inhibition of human MDA-MB-231 cells at 10 uM relative to control; conditions: values are per cent of control; in short: as §1
SF-295 = experiment: Growth inhibition of human SF295 cells at 10 uM relative to control; conditions: values are per cent of control; in short: as §1
NCI-H23 = experiment: Growth inhibition of human NCI-H23 cells at 10 uM relative to control; conditions: values are per cent of control; in short: as §1
NCI-H322M = experiment: Growth inhibition of human NCI-H322M cells at 10 uM relative to control; conditions: values are per cent of control; in short: as §1
SK-MEL-5 = experiment: Growth inhibition of human SK-MEL-5 cells at 10 uM relative to control; conditions: values are per cent of control; in short: as §1
COLO 205 = experiment: Growth inhibition of human COLO205 cells at 10 uM relative to control; conditions: values are per cent of control; in short: as §1
HCT-116 = experiment: Growth inhibition of human HCT116 cells at 10 uM relative to control; conditions: values are per cent of control; in short: as §1
MCF7 = experiment: Growth inhibition of human MCF7 cells at 10 uM relative to control; conditions: values are per cent of control; in short: as §1
SK-MEL-28 = experiment: Growth inhibition of human SK-MEL-28 cells at 10 uM relative to control; conditions: values are per cent of control; in short: as §1
K562 = experiment: Growth inhibition of human K562 cells at 10 uM relative to control; conditions: values are per cent of control; in short: as §1
786-0 = experiment: Growth inhibition of human 786-0 cells at 10 uM relative to control; conditions: values are per cent of control; in short: as §1
Malme-3M = experiment: Growth inhibition of human MALME-3M cells at 10 uM relative to control; conditions: values are per cent of control; in short: as §1
TK-10 = experiment: Growth inhibition of human TK10 cells at 10 uM relative to control; conditions: values are per cent of control; in short: as §2
MOLT-4 = experiment: Growth inhibition of human MOLT4 cells at 10 uM relative to control; conditions: values are per cent of control; in short: as §1
UACC-62 = experiment: Growth inhibition of human UACC62 cells at 10 uM relative to control; conditions: values are per cent of control; in short: as §2
[2] = Growth inhibition of human RPMI8266 cells at 10 uM relative to control; conditions: values are per cent of control; in short: as §1
EKVX = experiment: Growth inhibition of human EKVX cells at 10 uM relative to control; conditions: values are per cent of control; in short: as §1
IGROV-1 = experiment: Growth inhibition of human IGROV1 cells at 10 uM relative to control; conditions: values are per cent of control; in short: as §1
CAKI-1 = experiment: Growth inhibition of human Caki1 cells at 10 uM relative to control; conditions: values are per cent of control; in short: as §1
cells [3] = conditions: Homo sapiens, Cancer cell lines; remark: listed apart in the source
Leukemia cell = experiment: cells; conditions: Homo sapiens
UACC-257 = experiment: Growth inhibition of human UACC257 cells at 10 uM relative to control; conditions: values are per cent of control; in short: as §2
HOP-62 = experiment: Growth inhibition of human HOP62 cells at 10 uM relative to control; conditions: values are per cent of control; in short: as §1
SK-OV-3 = experiment: Growth inhibition of human SKOV3 cells at 10 uM relative to control; conditions: values are per cent of control; in short: as §1
OVCAR-8 = experiment: Growth inhibition of human OVCAR8 cells at 10 uM relative to control; conditions: values are per cent of control; in short: as §1
cells [4] = conditions: Homo sapiens, Cancer cell lines; remark: listed apart in the source
cells [5] = conditions: Homo sapiens, Cancer cell lines; remark: listed apart in the source
ACHN = experiment: Growth inhibition of human ACHN cells at 10 uM relative to control; conditions: values are per cent of control; in short: as §1
OVCAR-3 = experiment: Growth inhibition of human OVCAR-3 cells at 10 uM relative to control; conditions: values are per cent of control; in short: as §1
MDA-MB-468 = experiment: Growth inhibition of human MDA-MB-468 cells at 10 uM relative to control; conditions: values are per cent of control; in short: as §1
cells [6] = conditions: Homo sapiens, Cancer cell lines; remark: listed apart in the source
OVCAR-5 = experiment: Growth inhibition of human OVCAR5 cells at 10 uM relative to control; conditions: values are per cent of control; in short: as §1
PC-3 = experiment: Growth inhibition of human PC3 cells at 10 uM relative to control; conditions: values are per cent of control; in short: as §1
[7] = Growth inhibition of human Hs 578T cells at 10 uM relative to control; conditions: values are per cent of control; in short: as §1
Melanoma cell = experiment: cells; conditions: Homo sapiens

## O=C(/C=C/c1cn(CC(=O)c2ccccc2)nn1)NO
HL-60(TB)
  growth, % of control at 10 µM: 258%
HT-29
  growth, % of control at 10 µM: 60%
DU-145
  growth, % of control at 10 µM: 75.2%
SN12C
  growth, % of control at 10 µM: 86.2%
CCRF-CEM
  growth, % of control at 10 µM: 48.6%
NCI/ADR-RES
  growth, % of control at 10 µM: 14.8%
SNB-19
  growth, % of control at 10 µM: 101%
HCT-15
  growth, % of control at 10 µM: 117%
SNB-75
  growth, % of control at 10 µM: 53.9%
NCI-H226
  growth, % of control at 10 µM: 89.4%
HCC 2998
  growth, % of control at 10 µM: 71.1%
A549
  growth, % of control at 10 µM: 54.1%
U-251
  growth, % of control at 10 µM: 76%
Cells [1]
  inhibition at 10 µM: 67%
NCI-H460
  growth, % of control at 10 µM: 62.5%
BT-549
  growth, % of control at 10 µM: 72.1%
OVCAR-4
  growth, % of control at 10 µM: 77.8%
LOX IMVI
  growth, % of control at 10 µM: 88.3%
MDA-MB-435
  growth, % of control at 10 µM: 23.3%
M14
  growth, % of control at 10 µM: 49.5%
T47D
  growth, % of control at 10 µM: 64.7%
SK-MEL-2
  growth, % of control at 10 µM: 61.7%
SF-268
  growth, % of control at 10 µM: 71.9%
SF-539
  growth, % of control at 10 µM: 86.4%
NCI-H522
  growth, % of control at 10 µM: 31.1%
KM12
  growth, % of control at 10 µM: 78%
UO-31
  growth, % of control at 10 µM: 45.3%
MDA-MB-231
  growth, % of control at 10 µM: 96.9%
SF-295
  growth, % of control at 10 µM: 15.3%
NCI-H23
  growth, % of control at 10 µM: 69.2%
NCI-H322M
  growth, % of control at 10 µM: 41.3%
SK-MEL-5
  growth, % of control at 10 µM: 92.9%
COLO 205
  growth, % of control at 10 µM: 105%
HCT-116
  growth, % of control at 10 µM: 30.7%
MCF7
  growth, % of control at 10 µM: 77.8%
SK-MEL-28
  growth, % of control at 10 µM: 82.2%
K562
  growth, % of control at 10 µM: 72.3%
786-0
  growth, % of control at 10 µM: 39.9%
Malme-3M
  growth, % of control at 10 µM: 6.42%
TK-10
  growth, % of control at 10 µM: 46.7%
MOLT-4
  growth, % of control at 10 µM: 83%
UACC-62
  growth, % of control at 10 µM: 61.2%
[2]
  growth, % of control at 10 µM: 55.6%
EKVX
  growth, % of control at 10 µM: 54.6%
IGROV-1
  growth, % of control at 10 µM: 64.2%
CAKI-1
  growth, % of control at 10 µM: 63.9%
Cells [3]
  inhibition at 10 µM: 53%
Leukemia cell
  inhibition at 10 µM: 104%
UACC-257
  growth, % of control at 10 µM: 43.9%
HOP-62
  growth, % of control at 10 µM: 30.1%
SK-OV-3
  growth, % of control at 10 µM: 81.9%
OVCAR-8
  growth, % of control at 10 µM: 45.1%
Cells [4]
  inhibition at 10 µM: 65%
Cells [5]
  growth percent at 10 µM: 78%
ACHN
  growth, % of control at 10 µM: 82.5%
OVCAR-3
  growth, % of control at 10 µM: 57.7%
MDA-MB-468
  growth, % of control at 10 µM: 64.6%
Cells [6]
  growth percent at 10 µM: 65%
OVCAR-5
  growth, % of control at 10 µM: 65%
PC-3
  growth, % of control at 10 µM: 57.8%
[7]
  growth, % of control at 10 µM: 211%
Melanoma cell
  inhibition at 10 µM: 60%

From ChEMBL document CHEMBL1140227, “Histone deacetylase inhibitors through click chemistry” (J Med Chem, 2008)
